Source: ChEMBL document CHEMBL1143542, “Structure-activity relationships of bivalent aminoglycosides and evaluation of their microbiological activities” (2005)
Values after ≈ are worked out from the molar mass of the structure shown.

What was measured:
Type in all cases: functional
Staphylococcus aureus [1] = assay: In vitro minimum inhibitory concentration against Staphylococcus aureus MRSA 3359
Outline: (§1)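 Broth microdilution following CLSI M100-S12. Stocks were 10 mg/mL in water, diluted in Mueller–Hinton broth to a top level of 128, then serially 2-fold in plates. Bacteria in cation-adjusted Mueller–Hinton broth were mixed 1:1 with drug and incubated 16–20 h at 35 °C. MIC was the lowest concentration with no visible growth. Run in duplicate with no-antibiotic and no-inoculum (sterility) controls.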

Pseudomonas aeruginosa [2] = assay: In vitro minimum inhibitory concentration against Pseudomonas aeruginosa PAO-1 Minimum inhibitory concentration against Pseudomonas aeruginosa PAO-1; outline: as §1
Enterococcus faecalis = assay: In vitro minimum inhibitory concentration against Enterococcus faecalis 29212; outline: as §1
Pseudomonas aeruginosa [3] = assay: In vitro minimum inhibitory concentration against Pseudomonas aeruginosa ATCC 27853; outline: as §1
Escherichia coli = assay: In vitro minimum inhibitory concentration against Escherichia coli ATCC 25922; outline: as §1
Staphylococcus aureus [4] = assay: In vitro minimum inhibitory concentration against Staphylococcus aureus ATCC 29213; outline: as §1
Pseudomonas aeruginosa [5] = assay: In vitro minimum inhibitory concentration against Pseudomonas aeruginosa PAO-1; outline: as §1

SMILES | MIC (Staphylococcus aureus [1]) [µg/mL] | MIC (Pseudomonas aeruginosa [2]) [µg/mL] | MIC (Enterococcus faecalis) [µg/mL] | MIC (Pseudomonas aeruginosa [3]) [µg/mL] | MIC (Escherichia coli) [µg/mL] | MIC (Staphylococcus aureus [4]) [µg/mL] | MIC (Pseudomonas aeruginosa [5]) [µg/mL]
NC[C@@H]1C[C@H](O)[C@@H](N)[C@H](O[C@H]2[C@H](O)[C@@H](OC[C@@H](O)CN[C@H]3CC[C@H](NC[C@@H](O)CO[C@@H]4[C@@H](O)[C@H](O[C@H]5O[C@H](CN)[C@@H](O)C[C@H]5N)[C@@H](N)C[C@H]4N)CC3)[C@H](N)C[C@@H]2N)O1 | 16 (≈ 19.1 µM) | 2 (≈ 2.38 µM) | 32 (≈ 38.1 µM) | 2 (≈ 2.38 µM) | 4 (≈ 4.77 µM) | 0.5 (≈ 0.596 µM) | 
CCN(CCCN(CC)C[C@@H](O)CO[C@@H]1[C@@H](O)[C@H](N)C[C@H](N)[C@H]1O[C@H]1O[C@H](CN)[C@@H](O)[C@H](O)[C@H]1N)C[C@@H](O)CO[C@@H]1[C@@H](O)[C@H](N)C[C@H](N)[C@H]1O[C@H]1O[C@H](CN)[C@@H](O)[C@H](O)[C@H]1N | 50 (≈ 56.4 µM) |  | > 50 | 6.3 (≈ 7.1 µM) | 12.5 (≈ 14.1 µM) | 3.1 (≈ 3.49 µM) | 6.3 (≈ 7.1 µM)
NC[C@H]1O[C@H](O[C@H]2[C@H](OC[C@H](O)CN3CC4CC3CN4C[C@@H](O)CO[C@@H]3[C@@H](O)[C@H](N)C[C@H](N)[C@H]3O[C@H]3O[C@H](CN)[C@@H](O)[C@H](O)[C@H]3N)[C@@H](O)[C@H](N)C[C@@H]2N)[C@H](N)[C@@H](O)[C@@H]1O | > 50 |  | > 50 | 12.5 (≈ 14.6 µM) | > 50 | 12.5 (≈ 14.6 µM) | 50 (≈ 58.5 µM)
CCN(CCN(CC)C[C@@H](O)CO[C@@H]1[C@@H](O)[C@H](N)C[C@H](N)[C@H]1O[C@H]1O[C@H](CN)[C@@H](O)[C@H](O)[C@H]1N)C[C@@H](O)CO[C@@H]1[C@@H](O)[C@H](N)C[C@H](N)[C@H]1O[C@H]1O[C@H](CN)[C@@H](O)[C@H](O)[C@H]1N | > 50 |  | > 50 | > 50 | > 50 | > 50 | > 50

More lines, now with the values ahead:

MIC (Staphylococcus aureus [1]) [µg/mL] | MIC (Pseudomonas aeruginosa [2]) [µg/mL] | MIC (Enterococcus faecalis) [µg/mL] | MIC (Pseudomonas aeruginosa [3]) [µg/mL] | MIC (Escherichia coli) [µg/mL] | MIC (Staphylococcus aureus [4]) [µg/mL] | MIC (Pseudomonas aeruginosa [5]) [µg/mL] | SMILES
32 (≈ 37.3 µM) | 16 (≈ 18.7 µM) | > 50 | 16 (≈ 18.7 µM) | 16 (≈ 18.7 µM) | 2 (≈ 2.33 µM) |  | CN(CCCCN(C)C[C@@H](O)CO[C@@H]1[C@@H](O)[C@H](N)C[C@H](N)[C@H]1O[C@H]1O[C@H](CN)[C@@H](O)C[C@H]1N)C[C@H](O)CO[C@@H]1[C@@H](O)[C@H](N)C[C@H](N)[C@H]1O[C@H]1O[C@H](CN)[C@@H](O)[C@H](O)[C@H]1N
> 50 | > 50 | > 50 | > 50 | > 50 | > 50 |  | NC[C@H]1O[C@H](O[C@H]2[C@H](OC[C@H](O)CNCCCNCCNC[C@@H](O)CO[C@@H]3[C@@H](O)[C@H](N)C[C@H](N)[C@H]3O[C@H]3O[C@H](CN)[C@@H](O)[C@H](O)[C@H]3N)[C@@H](O)[C@H](N)C[C@@H]2N)[C@H](N)[C@@H](O)[C@@H]1O
10.4 (≈ 13 µM) | 1.3 (≈ 1.63 µM) | > 20.9 | 2.6 (≈ 3.25 µM) | 20.9 (≈ 26.2 µM) | 1.3 (≈ 1.63 µM) |  | NC[C@@H]1C[C@H](O)[C@@H](N)[C@H](O[C@H]2[C@H](O)[C@@H](OC[C@@H](O)CNCCCNC[C@@H](O)CO[C@@H]3[C@@H](O)[C@H](O[C@H]4O[C@H](CN)[C@@H](O)C[C@H]4N)[C@@H](N)C[C@H]3N)[C@H](N)C[C@@H]2N)O1
16 (≈ 19.3 µM) | 4 (≈ 4.83 µM) | 32 (≈ 38.6 µM) | 4 (≈ 4.83 µM) | 16 (≈ 19.3 µM) | 2 (≈ 2.41 µM) |  | NC[C@H]1O[C@H](O[C@H]2[C@H](OC[C@@H](O)CNCCCCNC[C@@H](O)CO[C@@H]3[C@@H](O)[C@H](N)C[C@H](N)[C@H]3O[C@H]3O[C@H](CN)[C@@H](O)C[C@H]3N)[C@@H](O)[C@H](N)C[C@@H]2N)[C@H](N)[C@@H](O)[C@@H]1O
